Only some compounds are listed: those with a hit (about 3.6% of all), similar ones and a draw of the others.
SKKanGAS inh – S. pyogenes SKKanGAS growth inhibitors in kanamycin, primary screen, streptokinase expression inhibitor project, SKKanGAS strain, BacTiter-Glo luminescence | 6 h | inhibition, % at 7.5 µM | 300,000 compounds, 1.3% hits;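 active = mean replicate score, as percent of positive control median, at least 50; inconclusive = mean below 50 but one replicate at or above 50; inactive = mean and every replicate below 50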;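 note: strain carries kanamycin resistance gene driven by streptokinase promoter and grows in 40 µg/ml kanamycin; loss of luminescence reflects streptokinase promoter inhibition or plain growth inhibition; 0% = median of DMSO wells and 100% = positive control at its reference dose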
Beta apoptosis – inhibitors of cytokine-induced beta cell apoptosis, primary screen, luminescence; INS-1E cytokine-induced death, ATP luminescence, 48 h; percent of positive-control rescue, neutral wells zero; protection from apoptosis, % (concentration not given with the values); 300,000 compounds, 0.8% hits;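 active = Every replicate reaches about 75%, or at least half do and their mean reaches it too, limit read from the data; inconclusive = At least half of replicates reach the limit but their mean does not; inactive = Under half of replicates reach the limit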;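 note: 0% = cytokine-treated negative control wells and 100% = positive control rescue; higher means more ATP so stronger rescue from cytokine killing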
HIF act – HIF pathway transcriptional activators, primary screen, cell-based, U2OS HRE-luciferase, luminescence; 300,000 compounds, 0.32% hits; activation, % at 7.5 µM (by protocol); AID 1910, 2009; U2OS HRE-luciferase reporter; normalized: DMSO 0%, desferrioxamine 100%;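 active = mean activation of at least 10% of the iron chelator positive control signal, with at least half of replicates also reaching 10%; inconclusive = mean and replicate majority disagree about reaching 10%; inactive = mean and most replicates under 10%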
PfHsp90 yeast 2 – growth inhibition of PfHsp90-expressing yeast, primary screen, antimalarial PfHsp90 inhibitor project, S. cerevisiae, BacTiter-Glo luminescence, single point, set 2; 310,000 compounds, 0.32% hits; inhibition, % at 9.4 µM; BacTiter-Glo ATP, 48 h; yeast lacking PDR1 and PDR3 efflux regulators;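 active = every replicate shows inhibition above about 80%, whatever the replicate mean, limit read from the data; inconclusive = mean inhibition reaches the set limit but some replicate falls short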;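 note: 0% = DMSO neutral controls and 100% = 20 µM radicicol positive controls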
T cruzi inh – inhibitors of intracellular T. cruzi growth, primary screen, luminescence, NIH3T3 host cells; T. cruzi beta-gal in NIH3T3, 90 h; inhibition, % (concentration not given with the values); 300,000 compounds, 1.4% hits; AID 1885, 2009;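 active = mean inhibition across valid replicates above about 55%, limit read from the data; inconclusive = mean below that limit but half or more replicates reach it; inactive = mean below it, under half of replicates reach it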;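 note: signal also drops with host cell toxicity which is not excluded here; 0% = plate median of DMSO wells and 100% = zero luminescence signal; higher percent means less beta-gal luminescence so fewer parasites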
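System: Mouse NIH/3T3 fibroblasts infected with β-gal-expressing T. cruzi Tulahuen C4 | Quantity: NIH/3T3 cells, 5,000 per well | Reagent: 5000 reporter trypomastigotes per well | Dosing: Compound pinned at 50 nL/well, DMSO | Schedule: 3 h host attachment, then at least 90 h co-culture | Detection: GalScreen luminescence, 60 min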
CSC inhib – cancer stem cell viability inhibitors, primary screen, luminescence; 300,000 compounds, 1.1% hits; inhibition, % at 7.5 µM; cancer stem cell-like cells viability; AID 2717, 2010; in the data active = inhibition above about 75%; inconclusive = no clear call, values can overlap the other calls; tested in HMLE shEcad cells
* hit, by the source's call; ? = inconclusive; nt = not tested or not shown.

SMILES	SKKanGAS inh	Beta apoptosis	HIF act	PfHsp90 yeast 2	T cruzi inh	CSC inhib
Nc1nc(SCC(=O)N2CCCC2)[nH]c(=O)c1NC(=O)c1cccs1	-19	0	2	23	-9	6
COc1ccc(Br)cc1/C(C)=N/NC1=NCCN1	7	10	0	-4	-13	4
Cc1cccc(C(=O)Nc2nnc(C3=COCCO3)o2)c1	-3	-3	0	-1	-11	-16
OC(COc1ccc(OCC(O)CN2CCN(Cc3ccccc3)CC2)cc1)CN1CCN(Cc2ccccc2)CC1 (stereo not drawn)	0	19	0	nt	65*	0
NS(=O)(=O)c1ccc(CCNC(=O)c2cc([N+](=O)[O-])ccc2N2CCOCC2)cc1	nt	-1	nt	-4	nt	-8
Cc1ccccc1-c1cccc([C@@H]2C[C@H]3[C@H](CON3C)CN2C(=O)C(C)(C)C)c1	nt	nt	nt	27	nt	nt
Cc1ccc(O)c(-c2cc(-c3cccc(F)c3)n[nH]2)c1	30	15	6	100*	5	41
C=Cn1ccnc1P(=S)(c1ccc2c(c1)c1ccccc1n2CC)c1nccn1C=C	-1	15	0	-45	21	106*
CCOC(=O)Cn1c2c(c(=N)c3ccccc31)CCC2	-4	-4	-1	7	17	25
CSc1cc(-c2ccncc2)nc(-c2ccc(Cl)cc2)c1	17	0	1	-11	46	25
CC(/C=N/n1c(C2CCCCC2)n[nH]c1=S)=C\c1ccccc1	46	17	1	-29	35	98*
O=C(CC1SC(=Nc2ccc(OC(F)F)cc2)N(CCC2=CCCCC2)C1=O)Nc1ccccc1F (stereo not drawn)	4	nt	-12	-28	?	nt
O=c1c2ccccc2nc(/C=C/c2ccc(Br)cc2)n1CCO	6	1	0	nt	-13	78*
Cc1ccc(SCc2ccc(C(=O)Nc3cccc([N+](=O)[O-])c3C)cc2)cc1	-1	-3	0	21	60*	16
O=[N+]([O-])c1cc(Cl)c2cccnc2c1O	83*	-14	0	-44	-7	98*
Cc1ccc(CSc2nc3ccccc3cc2C=O)cc1	6	39	1	-31	-15	70
Cc1c(C(=O)NC2CCN(Cc3ccccc3)C2)oc2ccc(Br)cc12 (stereo not drawn)	3	5	1	-12	33	35
CC(C)c1ccc2[nH]c(O)c(N=NC(=O)c3cccc(S(=O)(=O)N4CCCCC4)c3)c2c1	107*	23	0	-18	69*	23
COC(=O)c1ccc(-n2ccnc2)cc1	-3	-5	0	3	-8	-9
CCCCN(CC)CCNC(=O)c1cc2c(-c3ccc(Cl)cc3)nn(C)c2s1	-2	20	2	-18	57*	112*
Cc1ccc2[nH]c(=O)c(C(c3nnnn3C(C)(C)C)N(Cc3ccco3)CC3CCCO3)cc2c1 (stereo not drawn)	-2	1	0	-40	60*	-3
CN(C(=O)c1cccc(NC(=O)Cc2ccc(NC(=O)C3CCN(C(=O)c4ccccc4)CC3)cc2)c1)C1CCCCC1	nt	nt	nt	1	nt	nt
c1ccc(Nc2ccccc2Nc2ccccn2)nc1	-11	-2	0	nt	8	nt
O=C(NCC1CCCO1)c1ccc(CNS(=O)(=O)c2cccc(Cl)c2)cc1 (stereo not drawn)	-1	-4	0	-8	-2	0
Cc1ccc(C(C)C)c(OCCCN(C)Cc2ccccc2)c1	-3	13	0	32	41	9
CCc1ccc(C2NC(=S)NC3=C2C(=O)N(c2ccccc2OC)C(c2ccc(CC)cc2)N3)cc1 (stereo not drawn)	7	-8	-1	-11	13	nt

Screening data (PubChem)
